Results gathered from unrelated publications.
Compare with care: the assays were run in different laboratories.
RET V804M: Proto-oncogene tyrosine-protein kinase receptor Ret (RET, Homo sapiens, UniProt P07949, V804M)
RET: Proto-oncogene tyrosine-protein kinase receptor Ret (RET, Homo sapiens, UniProt P07949)
RET M918T: Proto-oncogene tyrosine-protein kinase receptor Ret (RET, Homo sapiens, UniProt P07949, M918T)
RET V804L: Proto-oncogene tyrosine-protein kinase receptor Ret (RET, Homo sapiens, UniProt P07949, V804L)

| Structure (SMILES) | target | read-out | action | technique | tested at | quantity | value |
| --- | --- | --- | --- | --- | --- | --- | --- |
| O=S(=O)(NC1CCC(c2cc(F)ccc2F)(S(=O)(=O)c2ccc(Cl)cc2)CC1)C(F)(F)F (stereo not drawn) | RET V804M | cell-free assay |  | competition with immobilised ligand | 1 µM | remaining binding | 100% |
| CCOC(=O)N1CCN(c2nc(Nc3ccc(C)cc3)c3nn[nH]c3n2)CC1 | RET | enzyme activity | inhibitor | radiometric | 0.1 µM | remaining activity | 128% |
| O=C(NCc1ncc(C(F)(F)F)cc1Cl)c1ccc2c(c1)C1(CCS(=O)(=O)CC1)[C@@H](C1CC1)N2S(=O)(=O)c1ccc(F)cc1 | RET V804M | cell-free assay |  | competition with immobilised ligand | 1 µM | remaining binding | 100% |
| Nc1ncnc2occ(-c3ccc(NC(=O)Nc4cc(C(F)(F)F)ccc4F)cc3)c12 | RET M918T | cell-free assay |  |  | 20 µM | remaining signal | 0% |
| CC(C)(O)c1cncc(-c2nc3ccc(F)cc3n2C2CC2)c1 | RET | cell-free assay |  | competition with immobilised ligand | 1 µM | remaining binding | 100% |
| CC(=O)Nc1cccc2c1CCN(C(=O)CCNC(=O)c1ccsc1)C2 | RET | enzyme activity | inhibitor | radiometric | 0.1 µM | remaining activity | 104% |
| CC1CCCN1c1nccc(-c2cnn3ncccc23)n1 (stereo not drawn) | RET V804L | binding |  |  | 1 µM | remaining binding | 85% |
| CC(=O)Nc1c(C(C)=O)c(=O)n(C)c2nc(-c3ccc(Cl)cc3Cl)c(-c3ccc(Cl)cc3)cc12 | RET | cell-free assay |  | competition with immobilised ligand | 1 µM | remaining binding | 100% |
| COc1cc2c(N3CCN(C(=O)Nc4ccc(OC(C)C)cc4)CC3)ncnc2cc1OCCCN1CCCCC1 | RET | cell-free assay |  |  | 0.5 µM | remaining signal | 91.5% |
| Cc1ccc(NC(=O)Nc2cc3c(cc2Oc2ccccc2)n(C)c(=O)n3C)cc1C | RET | enzyme activity | inhibitor | radiometric | 10 µM | remaining activity | 128% |
| N[C@H]1CCN(c2nccc(-c3cnn4ncccc34)n2)C1 | RET | binding |  |  | 1 µM | remaining binding | 51% |
| COc1ccc(COc2ccc(Cc3cnc(N)nc3N)cc2OC)cc1 | RET | cell-free assay |  |  | 0.5 µM | remaining signal | 108% |
| C[C@@H]1CCN(c2nccc(-c3cnn4ncccc34)n2)C1 | RET V804M | binding |  |  | 1 µM | remaining binding | 88% |
| CC/C(=N\NC(=O)NCc1cccc(O)c1)c1ccc(O)c(C)c1O | Proto-oncogene tyrosine-protein kinase receptor Ret (RET, Homo sapiens, UniProt P07949, G691S) | enzyme activity | inhibitor |  | 0.1 µM | inhibition | 5.6% |
| COc1cc(NC(=O)Nc2cc(OC)c3nc(NC(=O)c4ccccc4)sc3c2)cc(OC)c1 | RET | enzyme activity | inhibitor | radiometric | 0.1 µM | remaining activity | 112% |
| COc1cc2ncnc(Nc3ccc(Oc4ccccc4)c(C)c3C)c2cc1OC | RET | enzyme activity | inhibitor |  | 1 µM | inhibition | 17% |
| Cc1ccc(C(=O)Nc2ccc(CN3CCN(C)CC3)c(C(F)(F)F)c2)cc1C#Cc1cnc2cccnn12 | RET V804L | enzyme activity |  |  | 23.5 nM | remaining activity | 17% |
| COc1cccc(Nc2nc(C)c(C(=O)Nc3ccc4c(c3)OCO4)s2)c1 | RET | enzyme activity | inhibitor | radiometric | 0.1 µM | remaining activity | 129% |

| Structure (SMILES) | target | read-out | action | technique | tested at | quantity | value |
| --- | --- | --- | --- | --- | --- | --- | --- |
| COc1cc(-c2cc(-c3ccc(N4CCNCC4)cc3)cnc2N)cc(OC)c1OC | RET V804L | enzyme activity | inhibitor |  | 1 µM | inhibition | 5% |
| CS(=O)(=O)CCNCc1ccc(-c2ccc3ncnc(Nc4ccc(OCc5cccc(F)c5)c(Cl)c4)c3c2)o1 | RET | cell-free assay |  |  | 0.5 µM | remaining signal | 99.8% |
| c1cnn2ncc(-c3ccnc(N4CCC45COC5)n3)c2c1 | RET V804M | binding |  |  | 1 µM | remaining binding | 100% |
| CCCOc1ccc(OC)c(F)c1C(=O)c1ccc(C(=O)N[C@@H]2CNC[C@H]2NC(=O)c2ccc3[nH]ncc3c2)cc1 | RET V804M | enzyme activity | inhibitor |  | 10 µM | remaining activity | 4% |
| COc1cc(NC(=O)Nc2cccc(Br)c2)cc2sc(NC(=O)c3ccccc3)nc12 | RET | enzyme activity | inhibitor | radiometric | 10 µM | remaining activity | 127% |
| CS(=O)(=O)N1CCCC(NC(=O)[C@H](CCC2CCCCC2)NC(=O)c2ccc(CNc3ncnc4c3nnn4-c3ccccc3)cc2)C1 (stereo partly drawn) | RET M918T | cell-free assay |  | competition with immobilised ligand | 0.1 µM | remaining binding | 93% |
| Cc1cc(NC(=O)c2cccc3cc(-c4cccc5[nH]nc(N)c45)ccc23)ccc1F | RET V804M | enzyme activity | inhibitor |  | 0.1 µM | activity vs control | 117% |
| Cc1cc(C)c(-n2ccn3nc(-c4cccnc4)cc23)cc1NC(=O)c1cc(C#N)cc(S(F)(F)(F)(F)F)c1 | RET V804M | cell-free assay |  | competition with immobilised ligand | 0.1 µM | remaining binding | 94.5% |
| CN(C)c1ncc(F)c(-c2cnn3ncccc23)n1 | RET | binding |  |  | 1 µM | remaining binding | 97% |
| Cc1ccc(-c2nn3c(=O)cc(CNC(=O)Nc4ccc(C)c(Cl)c4)nc3s2)cc1 | RET | enzyme activity | inhibitor | radiometric | 0.1 µM | remaining activity | 116% |
| CN(CCCC(F)(F)F)c1nccc(-c2cnn3ncccc23)n1 | RET V804M | binding |  |  | 1 µM | remaining binding | 100% |
| Cc1c(NC(=O)c2cc(C(N)=O)nc3cc(F)ccc23)c(C(F)(F)F)nn1Cc1ccc(C(C)(C)C)cc1 | RET V804M | cell-free assay |  | competition with immobilised ligand | 1 µM | remaining binding | 100% |
| CO[C@]1(C(=O)N[C@@H](C)c2ccc(-n3cc(F)cn3)nc2)CC[C@H](c2nc(C)cc(Nc3cc(C)[nH]n3)n2)CC1 | Proto-oncogene tyrosine-protein kinase receptor Ret (RET, Homo sapiens, UniProt P07949, L772A) | thermal stability |  | DSF | 10 µM | ΔTm | 11.7 °C |
| Cc1cnn2ncc(-c3ccnc(N(C)C)n3)c2c1 | RET V804M | binding |  |  | 1 µM | remaining binding | 100% |
| CNC(=O)c1cc(Oc2ccc(NC(=O)Nc3ccc(Cl)c(C(F)(F)F)c3)cc2)ccn1 | RET | cell-free assay |  |  | 0.5 µM | remaining signal | 1.78% |
| O=C(Nc1cccnn1)N1CCC(=Cc2cccc(Oc3ccc(C(F)(F)F)cn3)c2)CC1 | RET V804M | cell-free assay |  | competition with immobilised ligand | 1 µM | remaining binding | 100% |
| CCc1cccc(NC(=O)c2cc(-c3ccc(OC)c(S(N)(=O)=O)c3)[nH]n2)c1 | RET | enzyme activity | inhibitor | radiometric | 10 µM | remaining activity | 92.5% |
| COc1ccc(CN2C3CC2CN(c2ccc(-c4cc(OCC(C)(C)O)cn5ncc(C#N)c45)cn2)C3)cn1 | RET | thermal stability |  | DSF | 10 µM | ΔTm | 9.5 °C |
